# Assay outcomes: PubChem, several laboratories
# Hits are enriched below; roughly 4.6% of the tested compounds scored in any of these assays.
# APP 5'UTR act – activates APP 5'UTR luciferase reporter; activation, % at 2 µM; actives 1% (n = 190,000); AID 1276; SH-SY5Y APP 5'UTR luciferase reporter, luminescence; zero percent = DMSO vehicle wells;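 active = activation above a set limit, based on mean plus 3 SD of controls, cut at about 140% in these data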
# STAT1 act – increases IFN-gamma driven STAT1 reporter signal; NIH 3T3 STAT1-luciferase reporter, luminescence; 100% = IFN-gamma alone, no compound; activation (% of control), % at 5.5 µM; actives 2.6% (n = 200,000);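 active = activation above the screen-wide mean activation plus 3 SD, cut at about 130% in these data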;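 also: raw ratio to IFN-gamma control signal so 100% means no change and 0% no light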
# Wee1 degr inh – blocks degradation of human Wee1 kinase | HeLa Luc-Wee1K328M stability, luciferase luminescence; 100% = proteasome inhibitor MG132 effect | reporter increase, % at 5 µM | actives 1.2% (n = 220,000) | AID 1321;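 active = activation above the mean of all tested compounds plus 3 SD, set per screening run, cut at about 8.8% in these data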;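 also: cells exposed to compound for 20 h before luminescence read; 0% = DMSO alone and 100% = MG132 at 30 µM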
# Target sequence (P30291 whole entry K328M): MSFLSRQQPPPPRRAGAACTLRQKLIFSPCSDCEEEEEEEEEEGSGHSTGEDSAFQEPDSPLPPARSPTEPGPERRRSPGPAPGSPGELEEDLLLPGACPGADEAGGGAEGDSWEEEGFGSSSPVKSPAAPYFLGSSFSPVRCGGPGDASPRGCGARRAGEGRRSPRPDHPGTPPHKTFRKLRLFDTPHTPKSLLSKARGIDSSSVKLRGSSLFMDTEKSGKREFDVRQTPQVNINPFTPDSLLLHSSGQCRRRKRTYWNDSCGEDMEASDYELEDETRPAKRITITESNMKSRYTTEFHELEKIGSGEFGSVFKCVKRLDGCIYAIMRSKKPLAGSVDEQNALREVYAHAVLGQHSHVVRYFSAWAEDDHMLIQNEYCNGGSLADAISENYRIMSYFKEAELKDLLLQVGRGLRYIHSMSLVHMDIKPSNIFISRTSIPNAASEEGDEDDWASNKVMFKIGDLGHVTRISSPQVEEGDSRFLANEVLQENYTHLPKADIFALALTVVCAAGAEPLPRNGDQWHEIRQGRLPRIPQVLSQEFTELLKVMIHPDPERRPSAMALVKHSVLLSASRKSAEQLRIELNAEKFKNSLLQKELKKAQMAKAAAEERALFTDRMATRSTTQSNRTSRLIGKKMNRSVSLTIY
# Mdm2 ligase inh – blocks human Mdm2 ubiquitin ligase activity. Q00987. cell-based MDM2 ubiquitination luciferase reporter, 2 h; 0 = plate control, 100 = twice control, blank-subtracted. signal enhancement, % at 5 µM. actives 0.11% (n = 210,000). AID 1230;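 active = signal enhancement of 30% or more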;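 also: luminescence tracks abundance of the self-degrading MDM2-luciferase fusion protein; higher signal means inhibition of MDM2 E3 ligase activity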
#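 Assay system: stable mammalian line carrying autodegrading MDM2–luciferase fusion reporter; amount: 2000 cells seeded into each well; buffer or medium: DMEM; benchmarks: plate control and blank wells; signal: luciferase luminescence; timing: 2 h compound exposure at 37 °C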
# p97 ATPase inh – blocks human p97 ATPase activity; recombinant p97 ATPase, Kinase-Glo ATP luminescence, 3 h; inhibition, % at 8 µM; actives 0.42% (n = 220,000); in the data active = inhibition above about 15%;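 also: 0% = DMSO vehicle and 100% = wells lacking enzyme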
# NF-kB expr up – compounds increasing NF-kB expression in human neuronal cells; NF-kB reporter expression; hits give high values; fold change at 12.5 µM; actives 1.6% (n = 190,000); AID 1239; in the data active = fold change above about 3.3
# STAT1 act conf – confirmation of STAT1 signaling activators; AID 1262; activation (% of control), % at 5.7 µM; shares compounds with STAT1 act; NIH 3T3 STAT1-luciferase reporter, IFN-gamma potentiation, luminescence; 100% = IFN-gamma EC80 alone, no compound; actives 97% (n = 1,200);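 active = activation above a set limit carried over from the earlier primary STAT1 screen, cut at about 140% in these data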;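 also: simple ratio to median IFN-gamma plus DMSO wells so 0% means no light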
# NFkB act – NF-kappaB activation in STAT1 activator counter-screen; shares compounds with STAT1 act; HEK293T NF-kB luciferase reporter, TNF-alpha stimulated, luminescence; 100% = TNF-alpha with vehicle only; activation (% of control), % at 5.7 µM; actives 43% (n = 1,200); AID 1306;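 active = activation above the mean of solvent-only control wells plus 3 SD, set per campaign, cut at about 130% in these data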;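 also: TNF-alpha given at a submaximal dose yielding about 80% of full reporter signal; values are well signal over median control so 100% means no change and 0% no light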
# STAT3 act 2 – human STAT3 activation in STAT1 activator counter-screen; shares compounds with STAT1 act; U3A cells STAT3-luciferase reporter, IL-6, luminescence; cells lack STAT1; 100 = IL-6 alone, no compound effect; activation (% of control), % at 5.7 µM; actives 46% (n = 1,200);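 active = activation above the solvent-only control well mean plus 3 SD, set per plate batch, cut at about 110% in these data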;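 also: 0% = no luminescence and 100% = median IL-6 plus DMSO wells; higher means more STAT3 reporter activation so hits are non-selective activators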
# * marks the source's active call; other numbers are inactive results; . = no result given.
SMILES,APP 5'UTR act,STAT1 act,Wee1 degr inh,Mdm2 ligase inh,p97 ATPase inh,NF-kB expr up,STAT1 act conf,NFkB act,STAT3 act 2
Nc1cc(C(F)(F)F)ccc1Nc1ccccc1,3,78,-3,-1,-1,1.2,.,.,.
COc1ccc(S(=O)(=O)N(CCc2ccccc2)CC(=O)NC(C)C)cc1,-13,106,1,-11,1,0.98,.,.,.
COc1ccc(Nc2ncnc3c2oc2ccccc23)cc1,117,163*,10*,-11,-2,3.4*,204*,134*,104
Nc1nc(-c2ccccc2)nc2sc3c(c12)CCCC3,180*,191*,5,-30,-1,11*,249*,136*,139*
O=C(COC(=O)CCS(=O)(=O)c1ccc(Cl)cc1)NCCc1ccccc1,12,102,0,-5,2,0.87,.,.,.
O=C(O)c1ccc(N/N=C/c2cccc(F)c2)cc1,124,161*,1,-26,-1,5*,203*,102,118*
COc1ccc(CN(Cc2cc3cc(OC)c(OC)cc3[nH]c2=O)C(=O)NC2CCCCC2)cc1,8,103,-1,1,2,1.1,.,.,.
COc1ccc(/C=C2\OC(=O)c3c(OC)cccc32)cc1OC,101,169*,-3,-2,-2,3,209*,139*,112*
Cc1nc(NC(=O)c2cccs2)ccc1Br,133,161*,4,-13,0,6.3*,201*,131,123*
O=C(Nc1nc2ccccc2s1)c1ccc(OCC2CCCO2)cc1 (centres undefined),122,177*,-1,-35,2,1.6,248*,103,97
CC1CCN(c2ccc(NC(=O)c3ccccc3[N+](=O)[O-])cc2)CC1,28,110,0,-5,-3,1.3,.,.,.
O=C(Cn1cc(F)c(=O)[nH]c1=O)NCCO,122,101,0,-5,1,1,.,.,.
CC(=O)Nc1nc2ccc(NC(=O)c3ccco3)cc2s1,-4,126,2,-6,2,2,.,.,.
Cc1ccnc(NC(=S)NC(=O)c2cccs2)c1,130,237*,8,.,3,3.7*,263*,166*,132*
O=C(O)c1[nH]c2ccc([N+](=O)[O-])cc2c1-c1ccccc1,.,.,4,-4,9,.,.,.,.
CC(C)OC(=O)n1c(=S)oc2ccccc21,40,92,7,-1,9,1.1,.,.,.
Cc1cc(NC(=O)Cn2cc([N+](=O)[O-])cn2)no1,-13,102,-1,-7,5,1.1,.,.,.
COc1ccc(-c2csc(N3C(=N)SCC3=O)n2)cc1,74,164*,4,-68,-1,4.9*,294*,104,112*
C=CCNC(=O)c1cc(-c2ccc(Br)cc2)on1,43,160*,-1,-22,1,2.5,171*,125,97
O=C(Nc1nc2ccccc2s1)c1ccc(Cl)s1,156*,156*,7,-22,-6,4.8*,231*,141*,109
Cc1ccc(-c2nc3sc4c(c3c(=O)n2N)CCCC4)cc1,143*,178*,1,0,10,5.1*,224*,143*,105
O=C1CCCc2nc3c(cc21)C(O)Oc1c-3ccc2ccccc12 (centres undefined),157*,186*,2,-10,1,2.2,216*,143*,106
CC1=NN(C(=O)COc2ccc(C)c(C)c2)C(O)(c2ccc(Cl)cc2)C1 (centres undefined),23,95,4,-12,0,1,.,.,.
O=C(/C=C/c1ccccc1)Nc1ccc(N2CCCCC2)cc1,84,151*,9.0*,5,2,1.1,168*,125,105
COc1cc(/C=N/OCC(=O)NC2CCCCC2C)ccc1OCc1ccc(Cl)cc1 (centres undefined),141*,158*,4,-4,5,5*,182*,134*,107
SMILES,APP 5'UTR act,STAT1 act,Wee1 degr inh,Mdm2 ligase inh,p97 ATPase inh,NF-kB expr up,STAT1 act conf,NFkB act,STAT3 act 2
CCN(CC)CCCC(C)NC(=O)c1cccc(S(=O)(=O)N2CCc3ccccc32)c1 (centres undefined),-12,99,1,-2,2,1.1,.,.,.
CCc1cccc(CC)c1N(COC)C(=O)Cn1nnc2ccccc21,11,105,0,-11,-6,1.1,.,.,.
CN(C)c1ccc(NC(=O)C2CCCN(S(=O)(=O)c3ccccc3)C2)cc1 (centres undefined),36,98,1,-3,1,0.93,.,.,.
COc1ccc(NC(=S)NC(C)C(c2ccccc2)N2CCOCC2)cc1 (centres undefined),-7,97,0,-4,1,1.1,.,.,.
Cc1ccc2oc(-c3ccc(C)c(NC(=S)NC(=O)c4cccs4)c3)nc2c1,222*,154*,-4,-28,-6,3.4*,145*,119,132*
O=C(Nc1nc2c(s1)C(=O)CCC2)c1ccccc1,148*,153*,-1,-35,-6,3,185*,111,96
CC(=O)COc1ccc2c(C)c(-c3ccccc3)c(=O)oc2c1,40,156*,-1,-16,-2,2.6,156*,115,98
COc1ccc(-c2nc3ccccc3s2)cc1NC(C)=O,154*,173*,8,-11,3,2.4,195*,130,119*
Cc1ccc(N(C(=O)c2ccco2)C2C=CS(=O)(=O)C2)cc1 (centres undefined),0,100,0,-9,6,1,.,.,.
Cc1c(NC(=S)NC(=O)c2cc3ccccc3o2)c(=O)n(-c2ccccc2)n1C,0,103,-1,-5,3,1.1,.,.,.
Oc1csc(Cc2nc(-c3ccc(Br)cc3)cs2)n1,50,167*,7,-1,2,1.9,177*,134*,124*
CC(=O)C1=C(S(=O)(=O)c2ccc(C)cc2)CS(=O)(=O)C1,-4,94,0,9,3,0.89,.,.,.
O=c1[nH]c2ccccc2c(O)c1-c1ccccc1[N+](=O)[O-],14,105,1,4,7,1,.,.,.
N#C/C(=C\c1ccc(N2CCOCC2)o1)c1ccccc1,28,161*,-1,15,-4,1.9,235*,150*,126*
